CDK5 p35 inh: inhibitors of human CDK5/p35 kinase, primary screen, biochemical, single concentration | 0.01% of 330,000 active | Recombinant CDK5/p35, ADP-Glo luminescence, 60 min | inhibition, % at 10 µM | AID 488839, 2010 | Cyclin-dependent kinase 5 (Homo sapiens) + Cyclin-dependent kinase 5 activator 1 (Homo …;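 active = highest replicate inhibition of at least 50% and at least 75% of replicates reaching 50%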;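 also: plate controls were DMSO neutral control for no effect and GW8510 at 10 µM for full effect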
SR-BI uptake up: activators of SR-BI mediated DiI-HDL uptake, primary screen, ldlA[mSR-BI] CHO cells, DiI fluorescence. 3 h; 100 = double the neutral-control signal. activation, % at 12.5 µM. 0.096% of 320,000 active. AID 504775, 2011;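 active = mean replicate activation of at least 60% and every replicate at or above 60%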;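 also: 0% = median plate neutral-control signal and 100% = twice that signal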
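Assay system: CHO ldlA[mSR-BI] cells, LDL receptor-null, SR-BI overexpressing; medium: Ham's F12 with 0.5% BSA, HEPES 25 mM, pH 7.4; also added: DiI-HDL 10 µg/mL; timing: 3 h uptake period with compound, 37 °C; signal: DiI fluorescence, bottom read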
PKA-R2B activ: activators of PKA-R2B holoenzyme, primary screen, biochemical, fluorescence polarization, Cy5-IP20, human; cAMP-dependent protein kinase catalytic subunit beta (Homo sapiens) + cAMP-dependent …; PKA-R2B holoenzyme dissociation; R2B truncated from residue 108, S112A mutant; 0% DMSO only, 100% 113 µM cGMP; activation, % at 11.4 µM; 0.079% of 340,000 active; AID 504700, 2011;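 active = activation above a cutoff set at the mean over all compounds plus 3 SD, cut at about 18% in these data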;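 also: higher means more holoenzyme dissociation and a rise in polarization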
SR-BI DiI inh: inhibitors of SR-BI mediated HDL lipid uptake, primary screen, ldlA[mSR-BI] cells, fluorescence, single point; Scavenger receptor class B member 1 (Mus musculus), Q61009; ldlA[mSR-BI] CHO cells, DiI-HDL uptake fluorescence, 3 h; inhibition, % at 12.5 µM; 0.96% of 320,000 active; AID 488896, 2010;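 active = mean replicate inhibition of at least 70% and a set share of replicates each scoring 70 or more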;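 also: 0% = median of neutral control wells and 100% = median of positive control wells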
Target sequence (Q61009 whole entry, looked up): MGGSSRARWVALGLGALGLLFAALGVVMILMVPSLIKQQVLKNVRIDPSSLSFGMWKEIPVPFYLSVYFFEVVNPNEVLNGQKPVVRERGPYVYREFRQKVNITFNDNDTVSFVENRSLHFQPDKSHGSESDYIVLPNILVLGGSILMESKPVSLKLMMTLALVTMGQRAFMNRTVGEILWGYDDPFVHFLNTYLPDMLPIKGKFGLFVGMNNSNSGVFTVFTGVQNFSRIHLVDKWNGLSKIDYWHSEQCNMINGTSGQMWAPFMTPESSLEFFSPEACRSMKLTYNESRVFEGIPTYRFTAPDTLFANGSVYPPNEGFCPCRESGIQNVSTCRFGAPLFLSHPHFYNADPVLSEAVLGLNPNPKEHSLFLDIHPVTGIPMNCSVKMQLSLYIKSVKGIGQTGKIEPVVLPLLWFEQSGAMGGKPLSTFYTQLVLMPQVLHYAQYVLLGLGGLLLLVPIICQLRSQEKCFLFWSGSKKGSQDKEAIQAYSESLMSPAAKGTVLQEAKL
dFosB act: activators of delta FosB homodimer, primary screen, biochemical, fluorescence polarization, TAMRA-CDK5 oligo, single point | Protein FosB (Mus musculus), P13346 | purified delta FosB; percent of positive-control signal above neutral wells | activation, % at 25 µM | 0.99% of 340,000 active;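 active = mean activation above about 17%, with every replicate also reaching it, limit read from the data, passing the limit was not always enough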
PKA-R1A act: activators of PKA-R1A holoenzyme, primary screen, biochemical, fluorescence polarization, Cy5-IP20, bovine R1A, mouse PKAc; activation, % at 11.4 µM; PKA-R1A dissociation; scaled: DMSO 0%, 113 µM cGMP 100%; cAMP-dependent protein kinase type I-alpha regulatory subunit (Bos taurus) + …; 0.083% of 340,000 active; AID 504707, 2011;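 active = percent activation above the mean of all tested compounds plus 3 SD, cut at about 19% in these data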;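 also: higher means more PKAc released from R1A so a rise in polarization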
Numbers without * were called inactive; x = no result given. A selection: hits, their analogues and other compounds. The true share with any hit is near 2.1%.

SMILES	CDK5 p35 inh	SR-BI uptake up	PKA-R2B activ	SR-BI DiI inh	dFosB act	PKA-R1A act
COc1ccc(-c2cc3cc(OC)c(OC)cc3cn2)cc1	1	-79	-9	79*	2	-17
O=C(Nc1nc2c(s1)CCCC2)c1cc(-c2ccncc2)nc2ccccc12	1	-76	4	76*	4	-16
CCOC(=O)c1ccc(NC(=O)c2cccc(S(=O)(=O)N3CCOCC3)c2)cc1	1	-83	-3	83*	10	-11
COc1ccc2sc(-c3ccc(S(C)(=O)=O)cc3)c(-c3ccc4c(c3)OCCO4)c2c1	-1	-60	2	60	-6	0
C=CC(=O)Nc1cccc(Oc2ccnc(Nc3ccc(N4CCN(C)CC4)cc3)n2)c1	0	-11	3	11	66*	3
CCOC(=O)c1cccc(NC(=O)/C=C/c2cccc([N+](=O)[O-])c2)c1	1	-73	-1	73*	-11	-6
CC(Nc1ccnc2cc(Cl)ccc12)c1ccc(S(N)(=O)=O)cc1 (stereo not drawn)	-2	9	9	-9	-8	6
COc1ccc(OCCCC(=O)Nc2cc(Cl)ccc2-n2cncn2)cc1	0	-23	-4	23	-6	-2
COc1ccc2oc(=O)c(/C(C)=N/Nc3nc(-c4cc(C)ccc4C)cs3)cc2c1	0	-7	2	7	-10	-17
O=C(/C=C/c1ccc(F)cc1)Nc1cccc(S(=O)(=O)N2CCOCC2)c1	-1	-74	12	74*	-23	-2
Cc1[nH]n(-c2cccc3ccccc23)c(=O)c1/C=N/NC(=O)c1cccc([N+](=O)[O-])c1	0	-62	-4	62	-7	-6
C[C@@H]1CN([C@@H](C)CO)C(=O)Cc2cc(NC(=O)Nc3ccc(F)cc3)ccc2O[C@@H]1CN(C)Cc1ccc(Cl)c(Cl)c1	-1	93*	0	-93	1	-7
COc1ccc(NC(=O)c2c(N)no[n+]2[O-])cc1	2	27	0	-27	21*	-11
COc1ccc(OC)c(NC(=O)Cn2nc(C)c3ccccc3c2=O)c1	-8	-2	-3	2	-7	-10
CC(C)(C)C(=O)Nc1nnc(SCC(=O)NC2CCCC2)s1	0	x	-7	x	2	-9
COCCNC(=O)c1ccc(N2CC3CC(C2)c2cccc(=O)n2C3)c(NC(=O)c2ccc(Br)o2)c1 (stereo not drawn)	0	28	13	-28	-2	8
O=C(NCCC(=O)N1CCN(c2ccc(F)cc2)CC1)c1ccco1	1	18	-8	-18	2	0
Cc1ccc(C(=O)N/N=C\c2cc3c(cc2Br)OCO3)cn1	0	x	-13	x	7	-5
CCCCCC(=O)Nc1nc(C)c(-c2csc(Nc3ccccc3OC)n2)s1	0	-33	-12	33	-16	3
CC(=O)c1c(C)[nH]c(C(=O)Nc2cccc(S(=O)(=O)N3CCCCC3)c2)c1C	0	-69	6	69	-30	-1
COc1ccc(/C(N)=N/OC(=O)CC2CCCCC2)cc1	3	4	1	-4	-3	-4
COc1ccccc1Nc1ccc(Nc2ccccc2OC)nn1	-3	-81	-2	81*	-2	-4
NC(N)=NS(=O)(=O)c1ccc(NC(=S)NC(=O)/C=C/c2ccc(F)cc2)cc1	4	-7	-5	7	-8	-13
N#Cc1ccccc1OCC(=O)Nc1ccc2c(c1)OCO2	x	x	5	x	x	0
CCCCCCOc1ccc(/C(C)=N/NC2=NCCN2)cc1[N+](=O)[O-]	-3	-4	-2	4	55*	-7
SMILES	CDK5 p35 inh	SR-BI uptake up	PKA-R2B activ	SR-BI DiI inh	dFosB act	PKA-R1A act
Cn1cccc1-c1cc(C(=O)N/N=C/c2ccccc2Cl)[nH]n1	0	-62	9	62	-9	-7
Cc1cccc(NC(=O)C2CCN(S(=O)(=O)c3c(C)c(C)cc(C)c3C)CC2)n1	2	-73	-11	73*	-8	-4
COc1cc(/C=N/N2CCN(C3c4ccccc4-c4ccccc43)CC2)ccc1O	-3	-56	-2	56	4	-2
CCN(CC)c1ccc(C(=O)N/N=C/c2ccccc2OC(F)F)cc1	0	-86	13	86*	4	-6
CN=c1scc(-c2ccco2)n1/N=C/c1ccc(O)c(O)c1	7	-73	4	73*	-14	-5
O=[N+]([O-])c1cc([N+](=O)[O-])c(Oc2cccnc2Br)cc1NN1CCCCC1	3	21	-3	-21	4	9
COc1cc(C(=O)Nc2sc3c(c2C#N)CCN(C(C)=O)C3)cc(OC)c1OC	2	-78	-3	78*	-14	-5
CCOC(=O)/C=c1\s/c(=C\c2c(OCC)ccc3ccccc23)c(=O)n1CC(=O)NCC1CCCO1 (stereo not drawn)	2	-91	4	91*	0	0
COc1ccc(O)c(/C=N/NC(=O)c2ccc(OCc3cccc(Br)c3)cc2)c1	-2	-129	-7	129*	7	-1
COc1cccc(CC(NC(C)=O)C(=O)NC2CCN(C(=O)C3CCCCC3)CC2)c1OC (stereo not drawn)	0	x	-2	x	1	-1
O=C(CCCSCCCC(=O)NN=Cc1ccccc1)NN=Cc1ccccc1	-1	-33	-5	33	-4	-1
COc1cc(OC)cc(C(=O)Nc2nc(CC(=O)NCCc3ccccc3)cs2)c1	-2	-81	14	81*	-21	-2
COCCSc1ccccc1C(=O)Nc1ccc([N+](=O)[O-])cc1OC	-1	-81	9	81*	-6	-2
Cc1ccccc1NC(=O)c1cccc(N2C(=O)C3C4CC(C(Br)C4Br)C3C2=O)c1 (stereo not drawn)	0	-18	2	18	4	0
O=C1NC[C@H](Cc2ccccc2)N(CC2CCN(CCC34CC5CC(CC(C5)C3)C4)CC2)C1=O	1	4	0	-4	0	-1
C/C(=N\NC(=O)c1ccc(Cl)cc1)c1cccs1	1	-2	-3	2	-5	-14
CCOc1ccc(NC(=O)CN2C(=O)CCSc3ccc(S(=O)(=O)N4CCCC4)cc32)cc1	-1	-10	-3	10	37*	0
